Legend:
[1] = target: T1, Glucocorticoid receptor (Mus musculus) (UniProt P06537); assay: Induction of glucocorticoid receptor nuclear translocation in mouse C2C12 cells at 1 x 10^-5 to 1.69 x 10^-10 M by chemiluminescence assay relative to control; type: cell-based
T1 sequence (whole entry): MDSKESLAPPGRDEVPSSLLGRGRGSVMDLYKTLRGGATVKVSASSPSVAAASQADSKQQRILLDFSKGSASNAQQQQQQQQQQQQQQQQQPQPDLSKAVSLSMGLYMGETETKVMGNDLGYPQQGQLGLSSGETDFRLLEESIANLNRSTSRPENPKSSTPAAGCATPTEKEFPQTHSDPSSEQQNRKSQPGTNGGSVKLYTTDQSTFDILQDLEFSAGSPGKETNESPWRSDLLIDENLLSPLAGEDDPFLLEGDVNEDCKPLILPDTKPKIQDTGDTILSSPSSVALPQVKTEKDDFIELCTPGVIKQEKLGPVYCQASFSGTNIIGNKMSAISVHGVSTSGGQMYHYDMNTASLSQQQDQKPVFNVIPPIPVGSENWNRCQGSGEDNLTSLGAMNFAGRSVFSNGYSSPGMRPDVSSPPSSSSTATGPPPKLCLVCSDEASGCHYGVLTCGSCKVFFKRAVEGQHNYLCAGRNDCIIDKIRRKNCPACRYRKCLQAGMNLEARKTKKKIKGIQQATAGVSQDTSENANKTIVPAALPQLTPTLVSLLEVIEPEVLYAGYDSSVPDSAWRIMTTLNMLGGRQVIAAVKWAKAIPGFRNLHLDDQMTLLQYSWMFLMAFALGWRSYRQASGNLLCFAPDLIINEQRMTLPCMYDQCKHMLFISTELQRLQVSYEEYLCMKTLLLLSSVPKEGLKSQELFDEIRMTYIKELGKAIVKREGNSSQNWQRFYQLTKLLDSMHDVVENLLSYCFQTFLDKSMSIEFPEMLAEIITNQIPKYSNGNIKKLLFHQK
How it was run: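 GR nuclear translocation measured by DiscoveRx in PathHunter cells using enzyme-fragment complementation. ProLink-tagged GR recruits a nuclear steroid receptor co-activator peptide fused to the enzyme acceptor, giving a chemiluminescent signal.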

[2] = Clearance in Sprague-Dawley rat at 10 mg/kg, iv; type: ADME, organism-based; set-up: dose 10 mg/kg, route intravenous; conditions: in vivo
[3] = Volume of distribution at steady state in CD1 mouse at 10 mg/kg, iv; type: ADME, organism-based; set-up: dose 10 mg/kg, route intravenous; conditions: in vivo, read-out: Vdss
How it was run: (§1)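 CD1 mice (n = 3 per compound) given 10 mg/kg as a single tail-vein injection in a pH 7.0 solution of 10% ethanol plus PEG400 (some compounds also with 10% DMSO). Blood was sampled at 0, 5, 15 and 30 min and 1, 2, 4, 8 and 24 h. Parameters were derived from the plasma concentration–time profiles.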

[4] = target: Voltage-gated inwardly rectifying potassium channel KCNH2 (Homo sapiens, UniProt Q12809); assay: Inhibition of human ERG
Chain of Voltage-gated inwardly rectifying potassium channel KCNH2 (Q12809 whole entry): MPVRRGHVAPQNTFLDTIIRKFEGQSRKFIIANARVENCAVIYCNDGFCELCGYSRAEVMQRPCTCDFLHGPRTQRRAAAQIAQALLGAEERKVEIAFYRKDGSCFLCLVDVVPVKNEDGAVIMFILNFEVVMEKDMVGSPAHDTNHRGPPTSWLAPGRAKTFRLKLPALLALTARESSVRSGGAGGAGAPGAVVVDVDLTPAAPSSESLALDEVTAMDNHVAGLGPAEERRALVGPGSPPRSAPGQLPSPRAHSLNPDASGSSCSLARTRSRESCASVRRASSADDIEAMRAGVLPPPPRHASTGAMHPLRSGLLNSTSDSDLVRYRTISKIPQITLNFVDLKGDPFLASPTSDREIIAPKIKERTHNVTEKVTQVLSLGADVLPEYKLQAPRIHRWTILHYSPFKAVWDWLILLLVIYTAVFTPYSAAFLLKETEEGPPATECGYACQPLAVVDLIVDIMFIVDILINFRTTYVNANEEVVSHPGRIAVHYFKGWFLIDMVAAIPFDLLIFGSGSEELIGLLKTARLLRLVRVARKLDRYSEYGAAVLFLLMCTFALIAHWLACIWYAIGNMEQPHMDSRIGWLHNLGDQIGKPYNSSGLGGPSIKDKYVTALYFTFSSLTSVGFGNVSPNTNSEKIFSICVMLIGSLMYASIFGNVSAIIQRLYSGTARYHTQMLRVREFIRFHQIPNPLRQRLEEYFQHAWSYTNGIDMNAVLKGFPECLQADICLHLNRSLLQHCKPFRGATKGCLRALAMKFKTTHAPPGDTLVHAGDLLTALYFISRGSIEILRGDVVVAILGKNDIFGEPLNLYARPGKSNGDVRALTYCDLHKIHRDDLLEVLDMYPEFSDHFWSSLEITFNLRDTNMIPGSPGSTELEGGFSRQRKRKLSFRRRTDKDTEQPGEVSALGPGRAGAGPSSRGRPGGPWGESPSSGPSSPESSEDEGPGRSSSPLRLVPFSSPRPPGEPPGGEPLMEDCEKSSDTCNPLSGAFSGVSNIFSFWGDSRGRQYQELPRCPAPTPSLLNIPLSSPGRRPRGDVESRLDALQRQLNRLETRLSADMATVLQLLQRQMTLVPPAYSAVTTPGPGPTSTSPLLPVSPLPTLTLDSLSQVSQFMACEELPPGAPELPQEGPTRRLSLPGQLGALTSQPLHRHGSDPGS

[5] = Tmax in Sprague-Dawley rat at 50 mg/kg, po; type: ADME, organism-based; set-up: dose 50 mg/kg, route oral; conditions: in vivo
How it was run: (§2)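 Sprague–Dawley rats (n = 3) were dosed orally with an emulsion in 30% Labrafil. Blood was sampled from 0 to 24 h (0, 5, 15, 30 min; 1, 2, 4, 8, 24 h). Bioavailability was derived against the IV arm.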

[6] = Terminal half life in beagle dog at 30 mg/kg, po; type: ADME, organism-based, Canis lupus familiaris; set-up: dose 30 mg/kg, route oral; conditions: in vivo, read-out: beta t1/2 (converted)
How it was run: (§3)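 Beagles (n = 3) were given an oral emulsion in 30% Labrafil. Blood was collected at 0, 5, 15 and 30 min and at 1, 2, 4, 8 and 24 h. Bioavailability was derived relative to IV dosing.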

Rattus norvegicus [7] = assay: Total unbound Cmax in Sprague-Dawley rat at 50 mg/kg, po; type: ADME, organism-based; set-up: dose 50 mg/kg, route oral; conditions: in vivo; how it was run: as §2
Caco-2 = assay: Apparent permeability from apical to basolateral side of human Caco2 cells; type: ADME, cell-based
How it was run: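 Caco-2 monolayer permeability measured in the apical-to-basolateral direction and reported as Papp (10−6 cm/s); the efflux ratio was also determined.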

[8] = Clearance in CD1 mouse at 10 mg/kg, iv; type: ADME, organism-based; set-up: dose 10 mg/kg, route intravenous; conditions: in vivo; how it was run: as §1
Canis familiaris [9] = assay: Total unbound AUC (0 to infinity) in beagle dog at 30 mg/kg, po; type: ADME, organism-based, Canis lupus familiaris; set-up: dose 30 mg/kg, route oral; conditions: in vivo; how it was run: as §3
Mus musculus [10] = assay: Oral bioavailability in CD1 mouse at 50 mg/kg; type: ADME, organism-based; conditions: in vivo
How it was run: (§4)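 CD1 mice (n = 3 per compound) were dosed orally at 50 mg/kg as an aqueous emulsion in 30% Labrafil. Blood was drawn at 0, 5, 15 and 30 min and 1, 2, 4, 8 and 24 h. Bioavailability and other parameters were calculated from the plasma profiles and compared against the intravenous arm.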

[11] = Metabolic stability in rat liver microsomes assessed as compound ramaining at 2 uM measured at 1 hr; type: ADME, Microsome; conditions: read-out: Stability
How it was run: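 Rat liver microsomes at 0.5 mg/mL final, with 5 mM MgCl2 and 5 mM PBS. The reaction was started with 1 mM NADPH final and run at 37 °C. The negative control used water in place of NADPH; verapamil was the positive control. Read-out was % parent remaining at 1 h.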

Rattus norvegicus [12] = assay: Total unbound AUC (0 to infinity) in Sprague-Dawley rat at 50 mg/kg, po; type: ADME, organism-based; set-up: dose 50 mg/kg, route oral; conditions: in vivo; how it was run: as §2
C2C12 = assay: Cytotoxicity against mouse C2C12 cells assessed as cell viability at 0.01 to 100 ug/mL after 24 hrs by MTT assay; type: cell-based; conditions: c2c12, 24 h
How it was run: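 MTT viability run on C2C12 cells grown and treated alongside the NF-κB reporter plates, with drug at 0.01–100 µg/ml and DMSO vehicle. Viability is expressed as percent of untreated cells. A one-way repeated-measures ANOVA tested for a concentration effect.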

[13] = Terminal half life in Sprague-Dawley rat at 10 mg/kg, iv; type: ADME, organism-based; set-up: dose 10 mg/kg, route intravenous; conditions: in vivo, read-out: beta t1/2 (converted)
Mus musculus [14] = assay: Total unbound AUC (0 to infinity) in CD1 mouse at 50 mg/kg, po; type: ADME, organism-based; set-up: dose 50 mg/kg, route oral; conditions: in vivo
Rattus norvegicus [15] = assay: Total unbound AUC (0 to infinity) in Sprague-Dawley rat at 10 mg/kg, iv; type: ADME, organism-based; set-up: dose 10 mg/kg, route intravenous; conditions: in vivo
[16] = Terminal half life in CD1 mouse at 10 mg/kg, iv; type: ADME, organism-based; set-up: dose 10 mg/kg, route intravenous; conditions: in vivo, read-out: beta t1/2 (converted); how it was run: as §1
Cytochrome P450 2D6 = Cytochrome P450 2D6 (Homo sapiens, UniProt P10635); assay: Inhibition of CYP2D6 (unknown origin); type: ADME
Chain of Cytochrome P450 2D6 (P10635 whole entry): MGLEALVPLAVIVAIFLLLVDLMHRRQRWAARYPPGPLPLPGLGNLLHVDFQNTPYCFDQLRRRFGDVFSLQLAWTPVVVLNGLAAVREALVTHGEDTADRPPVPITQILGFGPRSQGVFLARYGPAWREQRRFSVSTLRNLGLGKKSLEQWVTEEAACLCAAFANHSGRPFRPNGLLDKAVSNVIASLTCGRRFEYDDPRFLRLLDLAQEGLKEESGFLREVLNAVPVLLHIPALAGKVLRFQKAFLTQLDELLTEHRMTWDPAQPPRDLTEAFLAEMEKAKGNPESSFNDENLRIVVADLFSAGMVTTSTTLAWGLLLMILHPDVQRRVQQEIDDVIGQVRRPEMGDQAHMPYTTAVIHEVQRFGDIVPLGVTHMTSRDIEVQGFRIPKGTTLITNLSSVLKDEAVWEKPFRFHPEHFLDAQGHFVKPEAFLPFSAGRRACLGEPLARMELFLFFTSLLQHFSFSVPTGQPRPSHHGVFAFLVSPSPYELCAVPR

Mus musculus [17] = assay: Total unbound AUC (0 to infinity) in CD1 mouse at 10 mg/kg, iv; type: ADME, organism-based; set-up: dose 10 mg/kg, route intravenous; conditions: in vivo
[18] = Metabolic stability in monkey liver microsomes assessed as compound remaining at 2 uM measured at 1 hr; type: ADME, Macaca mulatta, Microsome; conditions: rhesus monkey, read-out: Stability
How it was run: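 Liver microsomes (human, or male monkey, dog, rat or mouse) at 0.5 mg/mL final with 2 µM compound, 5 mM MgCl2 and 5 mM PBS. The reaction was started with 1 mM NADPH and run at 37 °C. Verapamil was the positive control; water replaced NADPH in the negative control. Read-out was percent parent remaining at 1 h.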

[19] = Terminal half life in beagle dog at 10 mg/kg, iv; type: ADME, organism-based, Canis lupus familiaris; set-up: dose 10 mg/kg, route intravenous; conditions: in vivo, read-out: beta t1/2 (converted)
Canis familiaris [20] = assay: Oral bioavailability in beagle dog at 30 mg/kg; type: ADME, organism-based, Canis lupus familiaris; conditions: in vivo; how it was run: as §3
[21] = Volume of distribution at steady state in Sprague-Dawley rat at 10 mg/kg, iv; type: ADME, organism-based; set-up: dose 10 mg/kg, route intravenous; conditions: in vivo, read-out: Vdss
[22] = Terminal half life in CD1 mouse at 50 mg/kg, po; type: ADME, organism-based; set-up: dose 50 mg/kg, route oral; conditions: in vivo, read-out: beta t1/2 (converted); how it was run: as §4
[23] = AUClast in CD1 mouse at 10 mg/kg, iv; type: ADME, organism-based; set-up: time 0 - last, dose 10 mg/kg, route intravenous; conditions: plasma; how it was run: as §1

Question: For `C[C@@H]1C[C@H]2[C@@H]3CCC4=CC(=O)C=C[C@]4(C)C3=CC[C@]2(C)[C@@]1(O)C(=O)CO` [VAMOROLONE], which Activity [1] is on record?
Answer: Its Activity is 80.4%.

Question: What about the clearance [2] of the same compound?
Answer: The clearance was 20.2 mL/min/kg.

Question: What about the Vd [3] of the same compound?
Answer: The Vd was 0.757 L/kg.

Question: What about the IC50 [4] of the same compound?
Answer: Its IC50 is 20 µM.

Question: What about the Tmax [5] of the same compound?
Answer: Its Tmax is 4 h.

Question: What about the half-life [6] of the same compound?
Answer: Its half-life is 2.25 h.

Question: And the fCmax (Rattus norvegicus [7])?
Answer: Its fCmax is 2543 ng/mL.

Question: What about the Papp (Caco-2) of the same compound?
Answer: The Papp was 11.2 ×10⁻⁶ cm/s.

Question: What about the clearance [8] of the same compound?
Answer: Its clearance is 18.8 mL/min/kg.

Question: What about the fAUC (Canis familiaris [9]) of the same compound?
Answer: The fAUC was 10844 ng·h/mL.

Question: What about the F (Mus musculus [10]) of the same compound?
Answer: The F was 74.5%.

Question: What about the remaining at 1 h, 2 µM [11] of the same compound?
Answer: Its remaining at 1 h, 2 µM is 35.4%.

Question: And the fAUC (Rattus norvegicus [12])?
Answer: The fAUC was 19937 ng·h/mL.

Question: What about the Activity (C2C12) of the same compound?
Answer: The Activity was “Non-toxic”.

Question: What about the half-life [13] of the same compound?
Answer: Its half-life is 0.58 h.

Question: What about the fAUC (Mus musculus [14]) of the same compound?
Answer: Its fAUC is 32932 ng·h/mL.

Question: What about the fAUC (Rattus norvegicus [15]) of the same compound?
Answer: Its fAUC is 8339 ng·h/mL.

Question: And the half-life [16]?
Answer: The half-life was 0.354 h.

Question: What about the IC50 (Cytochrome P450 2D6) of the same compound?
Answer: Its IC50 is over 50 µM.

Question: What about the fAUC (Mus musculus [17]) of the same compound?
Answer: Its fAUC is 8842 ng·h/mL.

Question: And the remaining at 1 h, 2 µM [18]?
Answer: Its remaining at 1 h, 2 µM is 100%.

Question: What about the half-life [19] of the same compound?
Answer: Its half-life is 5.42 h.

Question: What about the F (Canis familiaris [20]) of the same compound?
Answer: The F was 53.2%.

Question: And the Vd [21]?
Answer: Its Vd is 0.77 L/kg.

Question: What about the half-life [22] of the same compound?
Answer: The half-life was 0.678 h.

Question: And the AUC(0-t) [23]?
Answer: The AUC(0-t) was 8840 ng·h/mL.
